One experiment deals with HCT 116 cells. As to the kind of experiment: MTS reduction assay, antiproliferative activity on HCT 116. It counts as cell-based. Conditions: Homo sapiens, HCT-116, 96 h. Summed up:
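HCT116 cells grown in McCoy's 5A with 10% FBS (37 °C, 5% CO2), seeded at 3 × 10^3/well in triplicate and left to adhere overnight. Exposed to test compound at 0.01–100 μM, or DMSO, for 96 h. MTS reagent added for 2 h at 37 °C; absorbance read at 490 nm. Curves of log(concentration) vs response fitted with a variable Hill slope.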

Experiment [1] deals with NCI sixty human tumor cell line panel. The experiment in a line: NCI sixty human tumor cell line panel, single dose 10 μM. Format: cell-based. Conditions: Homo sapiens; for activity at 10 µM: read-out: Mean % growth at 10 μM.
The next experiment deals with NCI 60 cancer cell lines. As to the kind of experiment: NCI dose response assay. It counts as cell-based, human.
The test system of experiment [2] is mitotic spindle of HeLaM cells. Format: cell-based. To be noted: compound 10 μM + MG132 + ZM447439 (DMSO+MG132+ZM447439 3%).
Experiment [3] relates to histone H3 acetylation and tubulin acetylation in HCT116 cells. As to the kind of experiment: Western blot of histone H3 and tubulin acetylation in HCT116 cells. Format: cell-based, human. Conditions: HCT116, 24 h, IPEs up to highest concentration 25 μM. In outline:
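HCT116 cells (2 × 10^6 per T-25 flask) adhered overnight, then given test compound at 1, 10 or 25 μM, or DMSO, for 24 h. Lysed in RIPA; protein measured by BCA. Acetyl-histone H3 and acetyl-tubulin immunoblotted, detected with fluorescent secondary antibodies on an Odyssey scanner.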

In the next experiment the target is T1, HDAC6 (Homo sapiens, UniProt Q9UBN7).
T1 sequence (Q9UBN7 1-1215): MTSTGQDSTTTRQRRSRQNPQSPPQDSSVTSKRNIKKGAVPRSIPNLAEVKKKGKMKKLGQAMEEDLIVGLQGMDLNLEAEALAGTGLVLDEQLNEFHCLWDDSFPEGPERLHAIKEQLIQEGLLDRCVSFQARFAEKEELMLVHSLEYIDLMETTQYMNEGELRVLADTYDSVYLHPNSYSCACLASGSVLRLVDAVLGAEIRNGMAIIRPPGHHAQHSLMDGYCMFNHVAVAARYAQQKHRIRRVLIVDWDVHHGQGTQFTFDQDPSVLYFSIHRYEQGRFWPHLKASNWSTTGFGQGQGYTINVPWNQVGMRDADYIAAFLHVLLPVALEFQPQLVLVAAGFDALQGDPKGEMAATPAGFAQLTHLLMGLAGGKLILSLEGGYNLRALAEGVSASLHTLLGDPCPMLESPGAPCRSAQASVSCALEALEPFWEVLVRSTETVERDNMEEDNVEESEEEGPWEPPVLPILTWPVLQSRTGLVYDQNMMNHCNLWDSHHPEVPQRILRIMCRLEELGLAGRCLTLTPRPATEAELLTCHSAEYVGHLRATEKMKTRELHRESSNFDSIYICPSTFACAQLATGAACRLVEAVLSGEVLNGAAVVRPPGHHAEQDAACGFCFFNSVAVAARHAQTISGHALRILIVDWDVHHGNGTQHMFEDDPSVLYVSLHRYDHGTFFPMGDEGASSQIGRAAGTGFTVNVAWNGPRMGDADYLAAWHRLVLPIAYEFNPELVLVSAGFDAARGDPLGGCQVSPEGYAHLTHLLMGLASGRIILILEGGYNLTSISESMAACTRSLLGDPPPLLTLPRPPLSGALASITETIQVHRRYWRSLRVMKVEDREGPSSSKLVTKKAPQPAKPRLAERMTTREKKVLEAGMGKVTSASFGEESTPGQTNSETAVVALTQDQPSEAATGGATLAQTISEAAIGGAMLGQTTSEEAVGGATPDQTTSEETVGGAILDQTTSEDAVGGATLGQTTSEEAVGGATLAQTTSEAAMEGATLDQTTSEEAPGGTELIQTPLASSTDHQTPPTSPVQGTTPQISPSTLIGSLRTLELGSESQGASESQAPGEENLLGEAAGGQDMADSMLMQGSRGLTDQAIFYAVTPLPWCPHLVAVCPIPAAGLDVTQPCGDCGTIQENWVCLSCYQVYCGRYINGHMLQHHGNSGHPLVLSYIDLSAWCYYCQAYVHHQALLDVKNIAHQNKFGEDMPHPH
The experiment in a line: HDAC-Glo inhibitor testing with recombinant HDAC6. Format: biochemical.

A further experiment has as its target T2, HDAC8 (Homo sapiens, UniProt Q9BY41).
T2 sequence (Q9BY41 1-377): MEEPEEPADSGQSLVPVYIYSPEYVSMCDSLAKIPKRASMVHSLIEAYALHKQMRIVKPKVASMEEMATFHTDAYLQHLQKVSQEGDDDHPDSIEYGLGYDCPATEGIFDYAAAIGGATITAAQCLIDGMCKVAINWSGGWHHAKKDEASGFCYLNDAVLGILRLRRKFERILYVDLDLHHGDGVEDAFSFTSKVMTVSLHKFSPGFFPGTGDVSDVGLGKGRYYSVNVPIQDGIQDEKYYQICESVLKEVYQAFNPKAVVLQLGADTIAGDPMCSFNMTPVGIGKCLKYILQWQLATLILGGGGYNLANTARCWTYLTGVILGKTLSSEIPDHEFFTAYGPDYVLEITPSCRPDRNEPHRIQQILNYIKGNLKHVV
As to the kind of experiment: HDAC-Glo inhibitor testing with recombinant HDAC8. It counts as biochemical. Conditions: for remaining activity at 100 µM: read-out: HDAC8 activity remaining.

Another experiment deals with HDAC3 (Homo sapiens, UniProt O15379). The experiment in a line: HDAC-Glo inhibitor testing with recombinant HDAC3. Format: biochemical.
The target of another experiment is HDAC2 (Homo sapiens, UniProt Q92769). The experiment in a line: HDAC-Glo inhibitor testing with recombinant HDAC2. Format: biochemical.
Another experiment concerns the target HDAC1 (Homo sapiens, UniProt Q13547). As to the kind of experiment: HDAC-Glo inhibitor testing with recombinant HDAC1. Format: biochemical.
Another experiment has as its system HeLaM cells. As to the kind of experiment: Flow cytometry cell cycle analysis. It counts as cell-based. In outline: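 5 × 10^5 HeLaM cells plated, treated next day with test compound or DMSO for 24, 48 or 72 h. All cells (floating and attached) collected and fixed in 70% ethanol (final). […] 10 μg/ml, 30 min, 37 °C, then propidium iodide in PBS + 2% FBS. SubG1 gated; subG1 excluded before modeling live-cell cycle distribution.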

Experiment [4] deals with tubulin heterodimers, purified from porcine brain (Sus scrofa, UniProt P02554). The experiment in a line: Turbidity-based tubulin polymerization assay. Format: biochemical. Conditions: 10 μM compound, 37 °C, exponential phase (DMSO 10 mOD/min).
tubulin heterodimers, purified from porcine brain, sequence (P02554 whole entry): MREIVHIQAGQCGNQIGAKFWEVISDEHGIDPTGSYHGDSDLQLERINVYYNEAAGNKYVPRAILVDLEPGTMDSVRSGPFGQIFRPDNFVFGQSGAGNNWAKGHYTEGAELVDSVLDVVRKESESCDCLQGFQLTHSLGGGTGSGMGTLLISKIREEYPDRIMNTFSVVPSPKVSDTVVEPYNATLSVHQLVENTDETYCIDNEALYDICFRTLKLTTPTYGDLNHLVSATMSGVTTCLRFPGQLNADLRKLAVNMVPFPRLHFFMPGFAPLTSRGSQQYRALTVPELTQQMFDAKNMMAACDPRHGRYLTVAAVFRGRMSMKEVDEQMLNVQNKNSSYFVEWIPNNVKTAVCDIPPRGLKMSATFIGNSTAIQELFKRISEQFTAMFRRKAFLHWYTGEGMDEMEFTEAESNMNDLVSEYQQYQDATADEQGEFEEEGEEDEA
tubulin heterodimers, purified from porcine brain, sequence (P02550 whole entry partner): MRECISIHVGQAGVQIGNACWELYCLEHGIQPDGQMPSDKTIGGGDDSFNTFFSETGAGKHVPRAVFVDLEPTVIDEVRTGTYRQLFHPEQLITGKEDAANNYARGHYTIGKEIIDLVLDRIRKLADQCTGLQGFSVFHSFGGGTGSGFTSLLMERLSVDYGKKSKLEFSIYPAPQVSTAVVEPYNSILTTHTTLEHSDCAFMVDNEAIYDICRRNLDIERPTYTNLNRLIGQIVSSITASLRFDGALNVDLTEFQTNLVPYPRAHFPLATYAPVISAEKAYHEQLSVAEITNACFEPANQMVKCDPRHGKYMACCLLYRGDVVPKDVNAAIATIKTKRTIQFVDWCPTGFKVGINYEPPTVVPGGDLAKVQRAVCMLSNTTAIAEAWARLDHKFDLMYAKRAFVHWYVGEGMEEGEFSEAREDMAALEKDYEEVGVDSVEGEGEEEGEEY

HDAC3, sequence (O15379 whole entry): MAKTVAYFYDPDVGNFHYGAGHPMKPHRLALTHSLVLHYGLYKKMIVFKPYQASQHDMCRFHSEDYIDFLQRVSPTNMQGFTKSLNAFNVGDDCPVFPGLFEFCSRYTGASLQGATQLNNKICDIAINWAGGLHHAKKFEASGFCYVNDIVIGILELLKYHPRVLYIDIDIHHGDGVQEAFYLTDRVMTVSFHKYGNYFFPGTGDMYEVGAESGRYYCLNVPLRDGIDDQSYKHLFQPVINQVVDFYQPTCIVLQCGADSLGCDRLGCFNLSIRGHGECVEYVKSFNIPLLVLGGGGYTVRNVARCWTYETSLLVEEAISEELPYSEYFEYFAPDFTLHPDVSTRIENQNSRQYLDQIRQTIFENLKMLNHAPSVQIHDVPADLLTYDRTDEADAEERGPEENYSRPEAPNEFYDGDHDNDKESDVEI
HDAC3, sequence (Q9Y618 395-489 partner limits assumed): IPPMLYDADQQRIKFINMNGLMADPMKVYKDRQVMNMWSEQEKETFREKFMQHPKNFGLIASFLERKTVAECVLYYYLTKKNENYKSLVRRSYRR
HDAC1, sequence (Q13547 whole entry): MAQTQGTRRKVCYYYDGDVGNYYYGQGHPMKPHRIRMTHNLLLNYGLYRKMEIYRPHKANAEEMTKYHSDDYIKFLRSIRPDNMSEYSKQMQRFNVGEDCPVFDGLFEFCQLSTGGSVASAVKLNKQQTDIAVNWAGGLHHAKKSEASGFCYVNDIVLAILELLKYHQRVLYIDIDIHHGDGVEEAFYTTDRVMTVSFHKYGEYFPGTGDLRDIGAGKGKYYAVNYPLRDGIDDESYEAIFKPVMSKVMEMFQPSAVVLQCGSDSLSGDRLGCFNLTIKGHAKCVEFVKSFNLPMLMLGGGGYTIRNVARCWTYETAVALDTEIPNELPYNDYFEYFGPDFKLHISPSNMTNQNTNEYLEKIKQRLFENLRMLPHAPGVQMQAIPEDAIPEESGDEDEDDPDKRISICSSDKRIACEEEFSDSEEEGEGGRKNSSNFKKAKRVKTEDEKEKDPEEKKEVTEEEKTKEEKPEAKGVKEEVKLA
HDAC2, sequence (Q92769 whole entry): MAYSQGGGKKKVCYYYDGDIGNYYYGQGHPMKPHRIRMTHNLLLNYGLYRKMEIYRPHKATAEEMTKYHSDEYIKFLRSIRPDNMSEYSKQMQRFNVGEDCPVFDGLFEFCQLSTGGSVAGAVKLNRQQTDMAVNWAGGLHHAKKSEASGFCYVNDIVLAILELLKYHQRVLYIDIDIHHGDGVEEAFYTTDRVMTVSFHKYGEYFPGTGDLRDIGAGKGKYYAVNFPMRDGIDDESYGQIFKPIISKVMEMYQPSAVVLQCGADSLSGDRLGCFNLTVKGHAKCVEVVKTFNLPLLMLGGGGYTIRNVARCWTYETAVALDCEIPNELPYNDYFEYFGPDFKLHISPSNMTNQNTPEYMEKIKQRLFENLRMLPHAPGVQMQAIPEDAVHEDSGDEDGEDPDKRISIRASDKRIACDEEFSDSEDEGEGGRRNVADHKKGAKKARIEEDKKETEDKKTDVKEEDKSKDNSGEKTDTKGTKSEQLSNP

For the molecule `Cc1ccc(NC(=O)Cc2ccc(/C=C/C(=O)c3ncc[nH]3)cc2)cc1` [IPE-3, (E)-2-(4-(3-(1H-Imidazol-2-yl)-3-oxoprop-1-en-1-yl)phenyl)-N-(p-tolyl)acetamide], growth with HCT 116 cells was halved (GI50) at 6.85 µM. The activity at 10 µM in experiment [1] turned out to be 41.3%.

As for `O=C(Cc1ccc(/C=C/C(=O)c2ncc[nH]2)cc1)Nc1ccc(Br)cc1` [IPE-9, (E)-2-(-4(3-(1H-imidazol-2-yl)-3-oxoprop-1-en-1-yl)phenyl)-N-(4-bromophenyl)acetamide], in experiment [1], the activity at 10 µM was determined as 17.9%. The “GI50, all but two of the cell lines each in the leukemia and colon cancer panels” value in the experiment on NCI 60 cancer cell lines is “sub-micromolar”.

With `Cn1ccnc1C(=O)/C=C/c1ccc(CC(=O)Nc2ccccc2)cc1` [IPE-16, (E)-2-(4-(3-(1-Methyl-1H-imidazol-2-yl)-3-oxoprop-1-en-1-yl)phenyl)-N-phenylacetamide], the spindle collapse entry in experiment [2] was “phenotype was reproduced”. The same molecule gave a GI50 in the experiment on HCT 116 cells of 5.91 µM. Also, the activity at 10 µM in experiment [1] was determined as 15.9%. The “global histone H3 acetylation and tubulin acetylation” value in experiment [3] was “no increase in global histone acetylation or tubulin acetylation”.

Turning to `Cn1ccnc1C(=O)/C=C/c1ccc(CC(=O)Nc2ccc(Br)cc2)cc1` [IPE-18, (E)-N-(4-Bromophenyl)-2-(4-(3-(1-methyl-1H-imidazol-2-yl)-3-oxoprop-1-en-1-yl)phenyl)acetamide], the IC50 on HDAC6, at HDAC8, on HDAC3, at HDAC2 and on HDAC1 was more than 100 µM in each case. For the same molecule, in [1], the activity at 10 µM is 19.9%.

In turn, `Cn1ccnc1C(=O)/C=C/c1ccc(CC(=O)Nc2ccc(F)cc2)cc1` [IPE-19, (E)-N-(4-Fluorophenyl)-2-(4-(3-(1-methyl-1H-imidazol-2-yl)-3-oxoprop-1-en-1-yl)phenyl)acetamide] displayed a concentration for 50% growth inhibition (GI50) with HCT 116 cells of 6.56 µM. Besides, in [1], the activity at 10 µM amounted to 33.1%. Besides, the “global histone H3 acetylation and tubulin acetylation” value in experiment [3] was “no increase in global histone acetylation or tubulin acetylation”.

As for `Cn1ccnc1C(=O)/C=C/c1ccc(CC(=O)Nc2ccc(S(F)(F)(F)(F)F)cc2)cc1` [IPE-22, (E)-2-(4-(3-(1-Methyl-1H-imidazol-2-yl)-3-oxoprop-1-en-1-yl)phenyl)-N-(4-(pentafluoro-λ^6-sulfanyl)phenyl)acetamide], the half-maximal inhibitory concentration (IC50) on HDAC6 was more than 200 µM; on HDAC8 it was 3 ± 0.2 µM; at HDAC3, more than 200 µM; on HDAC2, more than 200 µM; at HDAC1 it was more than 200 µM. The spindle collapse entry in [2] is “phenotype was reproduced”. The activity at 10 µM in [1] is -18.8%. Further, in [1] (read-out: growth inhibition at 10 μM), the inhibition at 10 µM was found to be 100%. Further, the “fold selectivity for HDAC8 compared to the other isoforms” value on HDAC8 (from IC50 values, other isoforms >200 μM) is recorded as not below 67 fold. In addition, the remaining activity at 100 µM on HDAC8 was in the range of 20 to 60%. Besides, in the experiment on NCI 60 cancer cell lines, the “GI50, all leukemia cell lines” value is given as “upper nanomolar”.

Turning to `Cn1ccnc1C(=O)/C=C/c1ccc(CC(=O)Nc2cc(F)c(F)c(F)c2)cc1` [IPE-24, (E)-2-(4-(3-(1-methyl-1H-imidazol-2-yl)-3-oxoprop-1-en-1-yl)phenyl)-N-(3,4,5-trifluorophenyl)acetamide], the IC50 at HDAC6 is more than 200 µM; at HDAC8 it was 13 ± 1 µM; on HDAC3 it was more than 200 µM; at HDAC2, more than 200 µM; at HDAC1, more than 200 µM. Also, the activity at 10 µM in experiment [1] was 22.7%. Further, on HDAC8, the remaining activity at 100 µM is 20 to 60%. Besides, the “GI50, all leukemia cell lines” value with NCI 60 cancer cell lines was “upper nanomolar”.

As to `Cn1ccnc1C(=O)/C=C/c1ccc(CC(=O)Nc2c(F)c(F)c(F)c(F)c2F)cc1` [IPE-25, (E)-2-(4-(3-(1-methyl-1H-imidazol-2-yl)-3-oxoprop-1-en-1-yl)phenyl)-N-(perfluorophenyl)acetamide], the IC50 stood at 8.6 ± 4.9 µM on HDAC6; 9 ± 0.5 µM on HDAC8; 16 ± 1 µM on HDAC3; 8.9 ± 0.6 µM on HDAC2; 12 ± 1 µM on HDAC1. The activity at 10 µM in [1] was determined as 61.4%.

Consider `Cn1ccnc1C(=O)/C=C/c1ccc(CC(=O)Nc2cc(C(F)(F)F)cc(C(F)(F)F)c2)cc1` [IPE-26, (E)-N-(3,5-bis(trifluoromethyl)phenyl)-2-(4-(3-(1-methyl-1H-imidazol-2-yl)-3-oxoprop-1-en-1-yl)phenyl)acetamide], for which the concentration for half-maximal inhibition (IC50) is more than 100 µM at HDAC6; 15 ± 1 µM at HDAC8; more than 200 µM on HDAC3; more than 100 µM on HDAC2; more than 200 µM at HDAC1. The activity at 10 µM in experiment [1] was found to be 69%. For the same molecule, the remaining activity at 100 µM at HDAC8 lay within 20 to 60%.

In the case of `C#Cc1ccc(NC(=O)Cc2ccc(/C=C/C(=O)c3nccn3C)cc2)cc1` [IPE-27, (E)-N-(4-Ethynylphenyl)-2-(4-(3-(1-methyl-1H-imidazol-2-yl)-3-oxoprop-1-en-1-yl)phenyl)acetamide], the IC50 at HDAC6 is more than 100 µM; on HDAC8 it was 12 ± 1 µM; at HDAC3 it was more than 100 µM; at HDAC2, more than 100 µM; on HDAC1, more than 100 µM. Moreover, the activity at 10 µM in [1] came out at 53.5%. Besides, the remaining activity at 100 µM on HDAC8 was in the range of 20 to 60%.

With `Nc1ccccc1NC(=O)c1ccc(CNC(=O)OCc2cccnc2)cc1` [MS275, reference compound], in experiment [3], the “global histone H3 acetylation and tubulin acetylation” value is listed as “dramatically increased”.

Turning to `O=C(CCCCCCC(=O)Nc1ccccc1)NO` [SAHA, reference compound], the spindle collapse result in [2] is given as “did not produce the same aberrant spindle”. For the same molecule, the “global histone H3 acetylation and tubulin acetylation” value in [3] is given as “dramatically increased”. The “cells in G2/M” value in the experiment with HeLaM cells (48 hours, subG1 excluded (DMSO 10%)) turned out to be 8.2%. The subG1 population in the experiment with HeLaM cells (72 hr post treatment (DMSO 14%)) is reported as 37%.

Turning to `CC(=O)O[C@H]1C(=O)[C@@]2(C)[C@H]([C@H](OC(=O)c3ccccc3)[C@]3(O)C[C@H](OC(=O)[C@H](O)[C@@H](NC(=O)c4ccccc4)c4ccccc4)C(C)=C1C3(C)C)[C@]1(OC(C)=O)CO[C@@H]1C[C@@H]2O` [Taxol, reference compound], the “Vmax of tubulin polymerization” value in experiment [4] was “higher Vmax than DMSO”.

The record behind these values is paper PMC8530978 (Bioorganic chemistry, 2021).
